In ChEMBL document CHEMBL1128383, “Potent, orally active, competitive N-methyl-D-aspartate (NMDA) receptor antagonists are substrates for a neutral amino acid uptake system in Chinese hamster ovary cells” (J Med Chem, 1995):

Tests used:
[1] = target: T1, Glutamate NMDA receptor (Rattus norvegicus) (UniProt P35439+Q00959+Q00960+Q00961+Q62645+Q8VHN2+Q9R1M7); assay: (§1) Inhibition of NMDA receptor binding affinity in rat brain synaptosomal membrane using [3H]glutamate as radioligand; type: cell membranes; conditions: concentration not given here
How it was run: (§2)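 Displacement of radioligand ([3H]glutamate, [3H]glycine or [3H]CGP 39653) from rat cortex synaptosomal membranes. IC50 values are means of at least two experiments, each run in triplicate.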

[2] = target: T1, Glutamate NMDA receptor (Rattus norvegicus); assay: (§3) Inhibition of receptor binding affinity in rat brain synaptosomal membrane was determined by [3H]-CGP- 39653 as radioligand; type: cell membranes; conditions: concentration not given here; how it was run: as §2
[3] = target: T1, Glutamate NMDA receptor (Rattus norvegicus); assay: (§4) Inhibition of NMDA receptor binding affinity in rat brain synaptosomal membrane using [3H]glycine as radioligand; type: cell membranes; conditions: concentration not given here; how it was run: as §2
[4] = target: Glutamate NMDA receptor; assay: as §4; type: cell membranes; how it was run: as §2
[5] = test system: Mus musculus; assay: Maximal electroshock (MES) results in mice by iv administration of 10 mg/kg expressed as number of animals with ataxia total 5 animals tested after 2 hr was reported; type: functional
How it was run: (§5)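 Adult male CF-1 mice (18–24 g) dosed iv, mg/kg. At 15 min, 1 h and 2 h after dosing, a 60 Hz sinusoidal current (50 mA base to peak, 0.2 s) is applied through corneal electrodes smeared with electrolyte jelly. Protection means no tonic hindlimb extension. Ataxia is scored by inverted screen. Data are expressed as animals affected per animals tested, 5 per group.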

[6] = test system: Mus musculus; assay: Maximal electroshock (MES) results in mice by iv administration of 3 mg/kg expressed as number of animals with ataxia total 5 animals tested after 2 hr was reported; type: functional; how it was run: as §5
[7] = test system: Mus musculus; assay: Maximal electroshock (MES) results in mice by iv administration of 10 mg/kg expressed as number of animals protected by total 5 animals tested after 15 min was reported; type: functional; how it was run: as §5
[8] = target: Glutamate NMDA receptor; assay: as §3; type: cell membranes; how it was run: as §2
[9] = target: Glutamate NMDA receptor; assay: Inhibition of receptor binding affinity in […] measured using LDH release
How it was run: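 Neuronal cell-culture excitotoxicity assay. Cell death is induced by a 5 min application of 100 μM NMDA and read out as lactate dehydrogenase release. The value is the compound concentration needed to prevent cell death.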

[10] = test system: Mus musculus; assay: Maximal electroshock (MES) results in mice by iv administration of 3 mg/kg expressed as number of animals with ataxia by total 5 animals tested after 1 hr was reported; type: functional; how it was run: as §5
[11] = test system: Mus musculus; assay: Maximal electroshock (MES) results in mice by iv administration of 3 mg/kg expressed as number of animals protected by total 5 animals tested after 1 hr was reported; type: functional; how it was run: as §5
[12] = test system: Mus musculus; assay: Maximal electroshock (MES) results in mice by iv administration of 3 mg/kg expressed as number of animals with ataxia by total 5 animals tested after 15 min was reported; type: functional; how it was run: as §5
[13] = target: Glutamate NMDA receptor; assay: as §1; type: cell membranes; how it was run: as §2
[14] = test system: Mus musculus; assay: Maximal electroshock (MES) results in mice by iv administration of 10 mg/kg expressed as number of animals protected by total 5 animals tested after 2 hr was reported; type: functional; how it was run: as §5
[15] = test system: Mus musculus; assay: Maximal electroshock (MES) results in mice by iv administration of 3 mg/kg expressed as number of animals protected by total 5 animals tested after 2 hr was reported; type: functional; how it was run: as §5
[16] = test system: Mus musculus; assay: Maximal electroshock (MES) results in mice by iv administration of 10 mg/kg expressed as number of animals protected by total 5 animals tested after 1 hr was reported; type: functional; how it was run: as §5
[17] = test system: Mus musculus; assay: Maximal electroshock (MES) results in mice by iv administration of 10 mg/kg expressed as number of animals with ataxia total 5 animals tested after 15 min was reported; type: functional; how it was run: as §5
[18] = test system: Mus musculus; assay: Maximal electroshock (MES) results in mice by iv administration of 10 mg/kg expressed as number of animals with ataxia total 5 animals tested after 1 hr was reported; type: functional; how it was run: as §5
[19] = test system: Mus musculus; assay: Maximal electroshock (MES) results in mice by iv administration of 3 mg/kg expressed as number of animals protected by total 5 animals tested after 15 min was reported; type: functional; how it was run: as §5
[20] = target: T1, Glutamate NMDA receptor (Rattus norvegicus); assay: Inhibition of NMDA receptor binding in rat brain synaptosomal membrane using [3H]glutamate as radioligand; type: cell membranes; conditions: concentration not given here; how it was run: as §2
[21] = target: T1, Glutamate NMDA receptor (Rattus norvegicus); assay: (§6) Inhibition of NMDA receptor binding affinity in rat brain synaptosomal membrane by using [3H]glycine as radioligand; type: cell membranes; conditions: concentration not given here; how it was run: as §2
[22] = target: Glutamate NMDA receptor; assay: Inhibition of NMDA receptor binding affinity in rat brain synaptosomal membrane was determined by [3H]-CGP- 39653 as radioligand; type: cell membranes
How it was run: (§7)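 Displacement of the named radioligand from rat cortex synaptosomal membranes, following previously reported procedures. IC50 values are means of at least two experiments, each run in triplicate.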

[23] = Therapeutic index(TI) expressed as ratio of ataxia ED50 to the MES ED50 was determined; conditions: read-out: TI
[24] = target: Glutamate NMDA receptor; assay: as §6; type: cell membranes; how it was run: as §7
[25] = organism: Mus musculus; assay: Potent oral activity in MES mice.; type: functional
[26] = test system: Mus musculus; assay: Maximal electroshock results in mice by iv administration of 3 mg/kg expressed as 50% effective dose; type: functional

Compound `N[C@@H](Cc1cccc(-c2ccccc2)c1)C(=O)O` has an inhibition [1] of 58%, an inhibition [2] of 52% and an inhibition [3] of 52%.

Compound `N[C@@H](Cc1cc(CP(=O)(O)O)cc(-c2ccccc2)c1)C(=O)O` has an IC50 [4] of 224000 nM, an Ataxia [5] of 0 and an Ataxia [6] of 0. It also gave a Protected [7] of 5, an IC50 [8] of 88 nM and an IC50 [9] of 1000 nM. The Ataxia [10] was 0, the Protected [11] was 0 and the Ataxia [12] was 0. For the same compound, the IC50 [13] was 130 nM, the Protected [14] was 3 and the Protected [15] was 1. It also gave a Protected [16] of 4, an Ataxia [17] of 0 and an Ataxia [18] of 1. It also gave a Protected [19] of 1.

With `O=P(O)(O)Cc1cc(CP(=O)(O)O)cc(-c2ccccc2)c1` the inhibition [20] was 80%, the inhibition [21] was 100% and the inhibition [2] was 86%.

`N[C@H](Cc1cc(CP(=O)(O)O)cc(-c2ccc3ccccc3c2)c1)C(=O)O` gave an IC50 [8] of 590 nM and an IC50 [13] of 650 nM.

`O=C(O)C1CN(CCCP(=O)(O)O)CCN1` (stereo not given) showed an IC50 [22] of 148 nM, a selectivity ratio [23] of 2.21 and an IC50 [13] of 837 nM. The IC50 [24] was over 200000 nM.

Work on `N[C@@H](Cc1cc(CP(=O)(O)O)cc(-c2cccc3ccccc23)c1)C(=O)O` yielded an IC50 [4] of 65400 nM, an ED50 [25] of 5 mg/kg and an IC50 [8] of 6 nM. For the same compound, the selectivity ratio [23] was 2.28, the IC50 [9] was 50 nM and the ED50 [26] was 0.53 mg/kg. The IC50 [13] was 15 nM.
